Measured values from PubChem BioAssay AID651952 (The Scripps Research Institute Molecular Screening Center, 2012).
The whole screen tested about 2,400 compounds, of which about 940 (39%) were called active. These entries were drawn from the full list. Values without a mark were called inactive.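 Rule for the calls: active = inhibition above the plate's mean compound inhibition plus 3 SD, computed per plate (cut at about 22% in these data); inactive = the rest.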

Assay: inhibition of ATP-evoked calcium response in CHO-Ga16 cells, counter-screen for TAAR1 agonist project, cell-based, fluorescence (AID 651952);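 note: 0% = EC80 ATP with DMSO and 100% = DMSO wells without ATP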
Settings: CHO-Ga16 ATP-induced calcium, Fluo-8 fluorescence; at 3 µM; stronger effect = higher value
How it was run: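 replicates = triplicate wells per compound | material = CHO-Gα16 parent cell line without hTAAR1 | incubation = 17–24 h seeding, dye 75 min 37 °C, 30 min RT | measure = percent inhibition from peak-to-pre-ATP-basal fluorescence ratio, scaled between controls | signal = Fluo-8 fluorescence, Ex 470–495 nm, Em 515–575 nm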
`Cc1ccc(Sc2cc(N3CCOCC3)nc(-c3ccccc3)n2)cc1` gave an inhibition of -8.38%. `O=C(O)C1CC=CCC1C(=O)NCCc1ccccc1` (configuration not stated) showed an inhibition of 3.62%. For `NC[C@H](Cc1ccccc1)NCCc1cc(C(F)(F)F)cc(C(F)(F)F)c1`, the inhibition was 9.31%. For `O=C1CCCN2N=C(SCC(=O)Nc3ccc(Br)cc3)SC2=N1`, the inhibition was 20%. `O=C(CSc1nc(-c2ccco2)cc(C(F)(F)F)n1)NCc1cccs1` showed an inhibition of 3.17%. In the case of `NC(=O)C1=C[C@H](c2csc3ccccc23)C[C@H](OCc2ccc(CO)cc2)O1`, the inhibition is reported as 36.5% (active). With `COC(=O)c1[nH]c2cccc(C)c2c1NC(=O)CN1CCCc2ccccc21` the inhibition was 22.5% (active). With `CSc1nc(N)c(C#N)c(-c2ccccc2Cl)c1C#N` the inhibition was 23.4% (active). In the case of `CCC(c1nnnn1Cc1ccco1)N(CCc1ccccc1)Cc1cc2ccc(OC)cc2[nH]c1=O` (configuration not stated), the inhibition is reported as 15.3%. For `CN(C)c1ccc(/C=C2\NC(=S)N(Cc3ccccc3)C2=O)cc1`, the inhibition was 71.1% (active). In the case of `OC(CNCCc1ccc(Cl)cc1Cl)COc1ccccc1` (configuration not stated), the inhibition is reported as 16.3%. `O=C(NCCc1ccccc1)C(=O)NCC1OCCN1S(=O)(=O)c1cccs1` (configuration not stated) gave an inhibition of 10.6%. In the case of `NC(c1ccccc1)c1csc(NC(=O)Nc2cccc(C(F)(F)F)c2)n1` (configuration not stated), the inhibition is reported as 48% (active). In the case of `CCCCC(=O)NNC(=S)NC(=O)C(c1ccccc1)c1ccccc1`, the inhibition is reported as 91% (active). For `Cc1ccc(S(=O)(=O)N(CC(=O)N2CCc3ccccc3C2)c2cccc(Cl)c2)cc1`, the inhibition was 18.1%. Compound `O=C(Nc1ccc(Cl)cc1)N1CCc2[nH]c3ccccc3c2C1` has an inhibition of 14.7%. For `Fc1ccc(NC(=S)N2CCc3[nH]c4ccccc4c3C2)cc1`, the inhibition was 22.9% (active). For `CCCc1cc(C(=O)Nc2ccc(C(=O)OC)cc2)cs1`, the inhibition was 11.2%. In the case of `CCCCCc1c(-c2ccc(OC)c(OC)c2)ncn1CCc1ccccc1OC`, the inhibition is reported as 44.5% (active). For `Nc1cc(OC(=O)c2ccccc2Br)nn1S(=O)(=O)c1ccccc1`, the inhibition was 2.75%. For `CC(C)(C)CC(=O)Nc1nc(C(N)Cc2ccc(C(F)(F)F)cc2)cs1` (configuration not stated), the inhibition was 54.9% (active). For `CCCCCc1c(Cc2ccccc2)ncn1CCc1ccccc1OC`, the inhibition was 30.6% (active).
